Reference: ChEMBL document CHEMBL4610036, “Discovery of small molecule antagonists of chemokine receptor CXCR6 that arrest tumor growth in SK-HEP-1 mouse xenografts as a model of hepatocellular carcinoma” (Bioorg Med Chem Lett, 2020)
Calls of active or inactive are those of the source. No cut-off for these calls is given here.

How the values were obtained:
[1] = Toxicity in NOD/SCID mouse xenografted with human SKHEP1 cells assessed as animal death at 30 to 60 mg/kg, po administered on day 4 to day 30 post-tumor cell inoculation; assay type: organism-based, SK-HEP1; settings: in vivo
[2] = Volume of distribution at steady state in mouse at 5 mg/kg, iv; assay type: ADME, organism-based; settings: in vivo, read-out: Vdss
[3] = molecular target: T1, C-X-C chemokine receptor type 6 (Mus musculus, UniProt Q9EQ16); assay: Antagonist activity at mouse CXCR6 by DiscoveRx cell based beta-arrestin assay
T1 sequence (Q9EQ16 whole entry): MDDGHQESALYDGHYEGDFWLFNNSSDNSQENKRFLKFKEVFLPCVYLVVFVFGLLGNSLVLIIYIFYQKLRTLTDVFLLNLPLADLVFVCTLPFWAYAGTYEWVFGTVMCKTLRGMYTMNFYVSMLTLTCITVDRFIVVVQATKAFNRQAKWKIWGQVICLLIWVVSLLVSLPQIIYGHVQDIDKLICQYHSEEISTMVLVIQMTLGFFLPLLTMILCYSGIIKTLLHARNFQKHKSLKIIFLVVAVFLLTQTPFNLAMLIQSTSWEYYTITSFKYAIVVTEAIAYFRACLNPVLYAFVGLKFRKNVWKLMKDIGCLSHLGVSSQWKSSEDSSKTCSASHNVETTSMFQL

[4] = Stability in mouse plasma; assay type: ADME, cell-free
[5] = Stability in human plasma; assay type: ADME, cell-free
[6] = AUC in mouse at 10 mg/kg, po; assay type: ADME, organism-based; settings: in vivo
Summary of the method: (§1)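 Mice dosed orally by gavage, dose volume set by morning body weight. Serial blood samples (~30 μl) from submandibular or saphenous vein into K2EDTA. Plasma separated by centrifugation at 3000 g, stored at −70 °C, analysed by LC/MS/MS.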

[7] = test system: SK-HEP1; assay: Toxicity in human SKHEP1 cells assessed as effect on cell viability after 72 hrs; assay type: cell-based; settings: sk-hep1, 72 h
[8] = Half life in mouse at 10 mg/kg, po; assay type: ADME, organism-based; settings: in vivo; summary of the method: as §1
[9] = test system: CXCR6 receptor (Prolink-tagged, human); assay: Safety index, ratio of LC50 for toxicity in human liver microsomes to IC50 for Prolink-tagged human CXCR6 receptor; settings: read-out: Ratio LC50/IC50
[10] = test system: SK-HEP1; assay: Antitumor activity against human SKHEP1 cells xenografted in NOD/SCID mouse assessed as tumor weight at 30 mg/kg, po administered on day 4 to day 30 post-tumor cell inoculation (reference value: 151 +/- 66 mg); assay type: functional
[11] = Drug metabolism in mouse liver microsomes incubated up to 1 hr; assay type: ADME, Microsome; settings: read-out: Drug metabolism
Summary of the method: (§2)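 Liver microsomes (1.0 mg/mL) preincubated with compound (1 μM final) for 10 min at 37 °C. Reaction started with NADPH-generating system (NADP+, glucose-6-phosphate, G6PDH, MgCl2) in 100 mM potassium phosphate, pH 7.4. Sampled at 0, 5, 15, 30 and 60 min; percent remaining at 1 hr reported.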

[12] = molecular target: T2, C-X-C chemokine receptor type 6 (Homo sapiens, UniProt O00574); assay: Antagonist activity at Prolink-tagged human CXCR6 receptor assessed as inhibition of forskolin-induced cAMP accumulation by DiscoveRx cell based assay relative to control; assay type: functional; set-up: concentration or dose not given beside the values; settings: concentration not given here
Summary of the method: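 CXCR6 β-arrestin cells in OptiMEM with 2% FBS, 500 cells/well, grown overnight; compounds added, then forskolin with 20 nM CXCL16 (stock concentrations) in HBSS/HEPES/BSA with RO-20-1724, 30 min at room temperature. cAMP read by LANCE Ultra TR-FRET after a further 30 min. Hill slope fixed at 1; at least two runs on different days, averaged pIC50 ± SD.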
Target sequence in this assay (O00574 whole entry, looked up): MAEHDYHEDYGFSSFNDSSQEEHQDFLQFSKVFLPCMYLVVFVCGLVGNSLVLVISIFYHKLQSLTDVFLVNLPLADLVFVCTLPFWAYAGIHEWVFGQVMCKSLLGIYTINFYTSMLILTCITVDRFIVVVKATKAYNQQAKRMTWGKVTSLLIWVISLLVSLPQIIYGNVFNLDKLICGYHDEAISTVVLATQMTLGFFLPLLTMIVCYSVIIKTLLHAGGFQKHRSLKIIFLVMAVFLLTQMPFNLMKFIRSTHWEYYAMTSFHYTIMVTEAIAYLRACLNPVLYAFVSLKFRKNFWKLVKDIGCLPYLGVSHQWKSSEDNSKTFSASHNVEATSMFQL

[13] = test system: SK-HEP1; assay: Antitumor activity against human SKHEP1 cells xenografted in NOD/SCID mouse assessed as inhibition of tumor growth at 30 to 60 mg/kg, po administered on day 4 to day 30 post-tumor cell inoculation; assay type: functional, organism-based
[14] = Half life in mouse at 5 mg/kg, iv; assay type: ADME, organism-based; settings: in vivo
[15] = Toxicity in NOD/SCID mouse xenografted with human SKHEP1 cells assessed as animal weight at 30 to 60 mg/kg, po administered on day 4 to day 30 post-tumor cell inoculation; assay type: organism-based, SK-HEP1; settings: in vivo
[16] = molecular target: T2, C-X-C chemokine receptor type 6; assay: Antagonist activity at Prolink-tagged human CXCR6 receptor assessed as inhibition of CXCL16-induced beta-arrestin recruitment by DiscoveRx cell based assay
Target sequence in this assay (O00574 whole entry): as the sequence (O00574 whole entry, looked up) above

[17] = Toxicity in human liver microsomes; set-up: species or system Microsome
[18] = molecular target: T2, C-X-C chemokine receptor type 6; assay: Antagonist activity at Prolink-tagged human CXCR6 receptor assessed as inhibition of CXCL16-induced beta-arrestin recruitment by DiscoveRx cell based assay relative to control; set-up: concentration or dose not given beside the values; settings: concentration not given here
Summary of the method: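 CXCR6 β-arrestin cells in assay media without G418/hygromycin, 800 cells/well, grown overnight at 37 °C; compounds added acoustically (DMSO ≤0.3%), then 20 nM CXCL16 (final) for 90 min at 37 °C. PathHunter luminescence read. Normalized between CXCL16-alone and no-ligand wells; four-parameter fit with Hill slope fixed at 1; at least two runs on different days, averaged pIC50 ± SD.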
Target sequence in this assay (O00574 whole entry, looked up): as above

[19] = Toxicity in NOD/SCID mouse xenografted with human SKHEP1 cells assessed as effect on behavior phenotypes at 30 to 60 mg/kg, po administered on day 4 to day 30 post-tumor cell inoculation; assay type: organism-based, SK-HEP1; settings: in vivo
[20] = Drug metabolism in human liver microsomes incubated up to 1 hr; assay type: ADME, Microsome; settings: read-out: Drug metabolism; summary of the method: as §2
[21] = Ratio of solubility of compound in aqueous buffer at pH 5 to 7.4 to IC50 for Prolink-tagged human CXCR6 receptor by DiscoveRx cell based assay; assay type: physicochemical
[22] = test system: SK-HEP1; assay: Antitumor activity against human SKHEP1 cells xenografted in NOD/SCID mouse assessed as tumor weight at 60 mg/kg, po administered on day 4 to day 30 post-tumor cell inoculation (reference value: 151 +/- 66 mg); assay type: functional
[23] = Clearance in mouse at 5 mg/kg, iv; assay type: ADME, organism-based; settings: in vivo
[24] = molecular target: T2, C-X-C chemokine receptor type 6; assay: Inhibition of CXCR6-mediated cell invasion in human SKHEP1 cells after 72 hrs by transwell assay; assay type: cell-based; settings: SK-HEP1
Summary of the method: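 SK-HEP-1 cells, 100k/well in 0.2% FBS, seeded in upper chamber of a chemotaxis plate coated with matrigel (250 μg/ml). CXCL16 (0.6 μg/ml) in lower chamber; compound in both chambers. Kept at 37 °C, 5% CO2 and imaged hourly in IncuCyte. Migration quantified as confluence from phase-contrast images.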
Target sequence in this assay (O00574 whole entry, looked up): as above

[25] = Cmax in mouse at 10 mg/kg, po; assay type: ADME, organism-based; set-up: dose 10 mg/kg, route oral; settings: in vivo; summary of the method: as §1

With `COc1cc(C(=O)N[C@@H]2C[C@H]3CCC[C@@H](C2)N3Cc2nc3c(C(F)(F)F)cccc3s2)cc(OC)c1OC` as the molecule, how does the Activity [1] read?
The Activity was “Non-Toxic”.

And the Vd [2]?
The Vd was 3.32 L/kg.

What about the IC50 [3] of the same molecule?
Its IC50 is over 40000 nM.

And the Stability [4]?
The Stability was “Stable”.

What about the Stability [5] of the same molecule?
Its Stability is “Stable”.

And the AUC [6]?
The AUC was 2050 ng·h/mL.

What about the Activity [7] of the same molecule?
Its Activity is “Non-Toxic”.

What about the half-life [8] of the same molecule?
The half-life was 2.82 h.

And the selectivity ratio [9]?
The selectivity ratio was over 40.

What about the Activity [10] of the same molecule?
The Activity was 59 mg.

What about the metabolised at 1 h [11] of the same molecule?
Its metabolised at 1 h is 100%.

What about the inhibition [12] of the same molecule?
The inhibition was 98%.

What about the Activity [13] of the same molecule?
The Activity was “Active”.

And the half-life [14]?
The half-life was 1.58 h.

And the Activity [15]?
Its Activity is “Non-Toxic”.

And the IC50 [16]?
Its IC50 is 40 nM.

What about the LC50 [17] of the same molecule?
The LC50 was “>= 25 uM”.

What about the inhibition [18] of the same molecule?
Its inhibition is 103%.

And the Activity [19]?
The Activity was “Non-Toxic”.

And the metabolised at 1 h [20]?
The metabolised at 1 h was 100%.

What about the Ratio [21] of the same molecule?
Its Ratio is “>= 10”.

And the Activity [22]?
The Activity was 55 mg.

What about the clearance [23] of the same molecule?
Its clearance is 28.4 mL/min/kg.

What about the inhibition [24] of the same molecule?
The inhibition was “Dose-dependent effect”.

And the Cmax [25]?
The Cmax was 798 ng/mL.
